Measured values reported in ChEMBL document CHEMBL4011626, “Structure-Based Optimization of Pyridoxal 5'-Phosphate-Dependent Transaminase Enzyme (BioA) Inhibitors that Target Biotin Biosynthesis in Mycobacterium tuberculosis” (J Med Chem, 2017).
Values after ≈ are worked out from the molar mass of the structure shown.

Columns and labels:
[1] = tested on: Mycobacterium tuberculosis H37Rv; assay: Inhibition of Bio-A in wild type Mycobacterium tuberculosis H37Rv after 9 days
Procedure, shortened: (§1)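 Wild-type Mtb H37Rv was pregrown in Sauton's medium with 1 μM biotin to OD580 1.0–1.2, washed twice in biotin-free Sauton's, and seeded at OD580 0.03 without biotin. Compounds were tested at 0.2–50 μM final, with no-compound controls, at 37 °C. OD580 was read at 9 days. MIC is the concentration giving 50% inhibition. Triplicate, two biological replicates.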

[2] = tested on: Mycobacterium tuberculosis; assay: Inhibition of Bio-A underexpressed in Mycobacterium tuberculosis in presence of anhydrotetracycline after 9 days
Procedure, shortened: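 BioA-overexpressing or BioA-underexpressing Mtb strains were pregrown in Sauton's with 1 μM biotin, washed twice, and seeded at OD580 0.03 in biotin-free medium with 200 ng/mL anhydrotetracycline to set BioA expression. Compounds were tested at 0.2–50 μM final at 37 °C. OD580 was read after 9 days. MIC is the concentration giving 50% inhibition. Triplicate, two biological replicates.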

[3] = tested on: Mycobacterium tuberculosis H37Rv; assay: Inhibition of Bio-A in wild type Mycobacterium tuberculosis H37Rv in presence of biotin after 9 days
Procedure, shortened: as §1, with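 “with 1 μM biotin added.” for “without biotin.”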

[4] = Inhibition of wild type Mycobacterium tuberculosis Bio-A using KAPA as substrate after 45 mins in presence of fluorescently labeled dethiobiotin tracer
[5] = tested on: Mycobacterium tuberculosis; assay: Antibacterial activity against wild type Mycobacterium tuberculosis H37Rv after 14 days; format: functional; details: 336 h

SMILES | MIC50 [1] | MIC50 [2] | further results
CC(=O)c1cccc(N2CCN(C(=O)c3cccc(Cl)c3)CC2)c1 | > 50 µM | 26.6 µM | –
CCCCCC(=O)N1CCN(c2ccc(C(C)=O)cc2)CC1 | 8.7 µM (≈ 2.63 µg/mL) | 10.6 µM | –
C/C(=N\O)c1ccc(N2CCN(C(=O)c3cccc(Cl)c3)CC2)cc1 | 20.4 µM (≈ 7.3 µg/mL) | 15.1 µM | –
CC(=O)c1ccc(N2CCN(C(=O)c3ccc4c(c3)OCCO4)CC2)cc1 | > 50 µM | 10.4 µM | –
COC(=O)c1ccc(N2CCN(C(=O)c3cccc(Cl)c3)CC2)cc1 | > 50 µM | > 50 µM | –
CC(=O)c1ccc(N2CCC(C(=O)c3ccc4c(c3)OCO4)CC2)cc1 | > 50 µM | > 50 µM | –
CC(=O)c1ccc(-c2cn(Cc3cccc(Cl)c3)nn2)s1 | > 50 µM | > 50 µM | –
N#Cc1ccc(N2CCN(C(=O)c3cccc(Cl)c3)CC2)cc1 | 18.5 µM (≈ 6.03 µg/mL) | 44.8 µM | –
CC(=O)c1ccc(N2CCN(C(=O)c3cc(Cl)cc(Cl)c3)CC2)cc1 | > 50 µM | > 50 µM | –
COc1ccc(-c2ccc(N3CCN(C(=O)c4cccc(Cl)c4)CC3)cc2)nc1 | 22 µM (≈ 8.97 µg/mL) | 24.4 µM | MIC50 [3]: > 50 µM
O=C(c1cccc(Cl)c1)N1CCN(c2ccc([N+](=O)[O-])cc2)CC1 | 15.4 µM (≈ 5.33 µg/mL) | 4.7 µM | –
Cc1noc(-c2ccc(N3CCN(C(=O)c4cccc(Cl)c4)CC3)cc2)n1 | > 50 µM | > 50 µM | –
CC(=O)c1ccc(-c2cn(Cc3cccc(Cl)c3)nn2)cc1 | 22 µM (≈ 6.86 µg/mL) | 24.4 µM | MIC50 [3]: > 50 µM
CC(=O)c1ccc(N2CCN(C(=O)c3ccc4c(c3)OCCCO4)CC2)cc1 | > 50 µM | 21.1 µM | –
O=C(c1cccc(Cl)c1)N1CCN(c2ccc(-c3ccno3)cc2)CC1 | 6.7 µM (≈ 2.46 µg/mL) | 0.4 µM | –
CCCC(=O)N1CCN(c2ccc(C(C)=O)cc2)CC1 | > 50 µM | > 50 µM | –
CC(=O)c1ccc(N2CCN(C(=O)c3ccc4c(c3)OCO4)CC2)cc1 | 5.6 µM (≈ 1.97 µg/mL) | 0.4 µM | MIC90 [1]: 23.4 µM (≈ 8.25 µg/mL); MIC90 [3]: > 50 µM; MIC90 [2]: 1.7 µM; IC50 [4]: 155 nM; MIC [5]: 26 µM (≈ 9.16 µg/mL)
O=C(c1cccc(Cl)c1)N1CCN(c2ccc3c(c2)COC3)CC1 | 40.8 µM (≈ 14 µg/mL) | 12.8 µM | –

SMILES | MIC50 [1] | MIC50 [2] | further results
CC(=O)c1ccc(N2CCN(C(=O)c3cccnc3)CC2)cc1 | > 50 µM | 14.6 µM | –
O=C(c1cccc(Cl)c1)N1CCN(c2ccc(-c3ccccn3)cc2)CC1 | > 50 µM | > 50 µM | –
CC(=O)c1ccc(N2CCC(C(=O)c3cccc(Cl)c3)CC2)cc1 | 4.1 µM (≈ 1.4 µg/mL) | 6.8 µM | –
CC(=O)c1ccc(N2CCN(C(=O)c3cncc(Cl)c3)CC2)cc1 | > 50 µM | > 50 µM | –
O=C1CCc2cc(N3CCN(C(=O)c4ccc5c(c4)OCO5)CC3)ccc21 | 1.7 µM (≈ 0.619 µg/mL) | 0.3 µM | –
CC(=O)c1ccc(N2CCN(C(=O)c3cccc(Cl)c3)CC2)s1 | 9.9 µM (≈ 3.45 µg/mL) | 1.1 µM | –
COc1cc(Cl)cc(C(=O)N2CCN(c3ccc(C(C)=O)cc3)CC2)c1 | 28.6 µM (≈ 10.7 µg/mL) | 18.3 µM | –
Cn1nnnc1-c1ccc(N2CCN(C(=O)c3cccc(Cl)c3)CC2)cc1 | > 50 µM | > 50 µM | –
CC(=O)c1ccc(N2CCN(C(=O)c3ccc(Cl)c(Cl)c3)CC2)cc1 | 10.2 µM (≈ 3.85 µg/mL) | 1.9 µM | –
CC(=O)c1ccc(N2CCN(C(=O)CC(C)C)CC2)cc1 | > 50 µM | > 50 µM | –
O=C1OCc2cc(N3CCN(C(=O)c4cccc(Cl)c4)CC3)ccc21 | 35 µM (≈ 12.5 µg/mL) | 1.8 µM | –
CC(=O)c1ccc(N2CCN(C(=O)c3cccc(Cl)c3)CC2)cc1 | 5.1 µM (≈ 1.75 µg/mL) | 0.5 µM | –
CC(=O)c1ccc(N2CCN(C(=O)c3cnn(C)c3)CC2)cc1 | > 50 µM | 11.3 µM | –
O=C1CCc2cc(N3CCN(C(=O)c4cccc(Cl)c4)CC3)ccc21 | 4.4 µM (≈ 1.56 µg/mL) | 0.3 µM | –
CC(=O)c1ccc(N2CCN(C(=O)c3cscn3)CC2)cc1 | > 50 µM | > 50 µM | –
CCC(=O)N1CCN(c2ccc(C(C)=O)cc2)CC1 | > 50 µM | > 50 µM | –
CN1Cc2cc(N3CCN(C(=O)c4cccc(Cl)c4)CC3)ccc2C1=O | 15.2 µM (≈ 5.62 µg/mL) | 1.2 µM | –
